The source of these data is ChEMBL document CHEMBL4819156, “Synthesis of novel 1H-Pyrazolo[3,4-b]pyridine derivatives as DYRK 1A/1B inhibitors” (Bioorg Med Chem Lett, 2021).

In experiment [1] the target is Dual specificity tyrosine-phosphorylation-regulated kinase 1B (Homo sapiens, UniProt Q9Y463). As to the kind of experiment: Inhibition of DYRK1B (unknown origin).
The target in experiment [2] is Dual specificity tyrosine-phosphorylation-regulated kinase 1A (Homo sapiens, UniProt Q13627). As to the kind of experiment: Inhibition of DYRK1A (unknown origin).
The subject of a further experiment is RKO. As to the kind of experiment: Cytotoxicity against human RKO cells assessed as reduction in cell viability. It counts as functional, cell-based.
The subject of experiment [3] is HCT-116. As to the kind of experiment: Cytotoxicity against human HCT116 cells assessed as reduction in cell viability. It counts as functional, cell-based.
Experiment [4] deals with DLD-1. As to the kind of experiment: Cytotoxicity against human DLD-1cells assessed as reduction in cell viability. It counts as functional, cell-based.
Experiment [5] relates to SW-620. As to the kind of experiment: Cytotoxicity against human SW-620 cells assessed as reduction in cell viability. Type of experiment: functional, cell-based.
The test system of experiment [6] is SW480. The experiment in a line: Cytotoxicity against human SW480 cells assessed as reduction in cell viability. Type of experiment: functional, cell-based.
For the next experiment, the system named is COLO 205. As to the kind of experiment: Cytotoxicity against human COLO205 cells assessed as reduction in cell viability. Type of experiment: functional, cell-based.
The subject of another experiment is HT-29. The experiment in a line: Cytotoxicity against human HT29 cells assessed as reduction in cell viability. Type of experiment: functional, cell-based.
The subject of a further experiment is LoVo. As to the kind of experiment: Cytotoxicity against human LOVO cells assessed as reduction in cell viability. Type of experiment: functional, cell-based.
The next experiment relates to HCT-15. As to the kind of experiment: Cytotoxicity against human HCT15 cells assessed as reduction in cell viability. Type of experiment: functional, cell-based.
The subject of the next experiment is LS174T. The experiment in a line: Cytotoxicity against human LS174T cells assessed as reduction in cell viability. Type of experiment: functional, cell-based.
The test system of experiment [7] is HCT-116. As to the kind of experiment: Induction of autophagic cell death in human HCT-116 cells assessed as multi-vesicle formation. It counts as functional, cell-based.
The test system of experiment [8] is DLD-1. The experiment in a line: Induction of autophagic cell death in human DLD-1 cells assessed as multi-vesicle formation. It counts as functional, cell-based.
Experiment [9] relates to SW480. As to the kind of experiment: Anticancer activity against human SW480 cells assessed decrease in viable cells at 5 uM measured after 10 days by calcein AM staining based 3D spheroid assay. Type of experiment: functional, cell-based. To be noted: time 10.0 day. The method, boiled down: (§1)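 3D spheroids grown in poly-HEMA-coated U-bottom wells. Compound added at days 3, 5 and 7. Cells were stained with Hoechst33342 for nuclei, calcein AM for live cells and ethidium homodimer-1 for dead cells. Images were taken on day 10 at 50×.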

For experiment [10], the system named is SW480. As to the kind of experiment: Anticancer activity against human SW480 cells assessed decrease in nuclei size at 5 uM measured after 10 days by Hoechst33342 staining based 3D spheroid assay. It counts as functional, cell-based. The conditions noted are these: time 10.0 day. In short, it runs like this:
as §1

The subject of experiment [11] is SW480. As to the kind of experiment: Anticancer activity against human SW480 cells assessed dead cells at 5 uM measured after 10 days by Ethidium Homodimer-1 staining based 3D spheroid assay. The conditions noted are these: time 10.0 day. It counts as functional, cell-based. The method, boiled down: as §1
Experiment [12] deals with SW-620. As to the kind of experiment: Anticancer activity against human SW-620 cells assessed decrease in viable cells at 5 uM measured after 10 days by calcein AM staining based 3D spheroid assay. Type of experiment: functional, cell-based. The conditions noted are these: time 10.0 day. The method, boiled down: as §1
Experiment [13] concerns SW-620. The experiment in a line: Anticancer activity against human SW-620 cells assessed decrease in nuclei size at 5 uM measured after 10 days by Hoechst33342 staining based 3D spheroid assay. Type of experiment: functional, cell-based. The conditions noted are these: time 10.0 day. The method, boiled down: as §1
For experiment [14], the system named is SW-620. As to the kind of experiment: Anticancer activity against human SW-620 cells assessed dead cells at 5 uM measured after 10 days by Ethidium Homodimer-1 staining based 3D spheroid assay. It counts as functional, cell-based. To be noted: time 10.0 day. In short, it runs like this: as §1
For a further experiment, the system named is Colon cancer cell line. As to the kind of experiment: Cytotoxicity against patient-derived human colon cancer organoids assessed as reduction of crypt size and disruption of intact organoid structure at 10 uM measured after 5 days by Celltiter-glo luminescent assay relative to control. To be noted: time 5.0 day. It counts as functional, cell-based. In general terms: ATP-based viability assays read luminescence as a measure of living cells.

Calls of active or inactive are those of the source. The calls are words filed in the database; no cut-off is given here.

Chain of Dual specificity tyrosine-phosphorylation-regulated kinase 1B (Q9Y463 whole entry): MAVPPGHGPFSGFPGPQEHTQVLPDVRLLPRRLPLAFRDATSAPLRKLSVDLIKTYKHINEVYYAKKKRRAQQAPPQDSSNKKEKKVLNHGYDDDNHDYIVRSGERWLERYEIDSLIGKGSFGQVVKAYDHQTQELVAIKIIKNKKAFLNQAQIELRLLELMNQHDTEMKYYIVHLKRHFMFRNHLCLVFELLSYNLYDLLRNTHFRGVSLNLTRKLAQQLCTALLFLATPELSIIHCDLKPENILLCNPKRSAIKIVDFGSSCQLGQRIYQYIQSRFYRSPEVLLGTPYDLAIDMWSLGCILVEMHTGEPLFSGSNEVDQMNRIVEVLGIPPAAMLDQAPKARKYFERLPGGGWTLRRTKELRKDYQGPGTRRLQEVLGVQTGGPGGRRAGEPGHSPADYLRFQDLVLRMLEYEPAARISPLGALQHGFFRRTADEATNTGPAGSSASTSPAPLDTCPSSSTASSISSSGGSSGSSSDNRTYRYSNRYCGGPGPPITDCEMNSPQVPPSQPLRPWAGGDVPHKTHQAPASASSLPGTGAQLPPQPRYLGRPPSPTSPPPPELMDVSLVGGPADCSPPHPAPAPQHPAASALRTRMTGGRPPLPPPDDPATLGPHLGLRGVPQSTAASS

By IC50 is commonly meant the concentration at which inhibition is half-maximal. As for `COc1ccc(-c2n[nH]c3ncc(-c4ccc(NC(C)=O)cc4)cc23)cc1`, the half-maximal inhibitory concentration (IC50) stood at 0.007 µM in experiment [1] and 0.008 µM in [2].
On the same counts, the results for `COc1ncc(-c2n[nH]c3ncc(-c4ccc(OC)c(OC)c4)cc23)cn1` are 0.167 µM and 0.299 µM.
Regarding `COc1ccc(-c2n[nH]c3ncc(Nc4ccccc4)cc23)cc1`, the results for the IC50 in experiment [1] and in experiment [2] were 0.188 µM and 0.365 µM, respectively.
In the same order, the values of `COc1ccc(-c2cnc3[nH]nc(-c4cccc(NC(C)=O)c4)c3c2)cc1OC` are 0.287 µM and 0.632 µM.
On the same counts, the results for `COc1ccc(-c2n[nH]c3ncc(-c4ccc(OC)c(OC)c4)cc23)cc1` are 0.097 µM and 0.075 µM.
On the same counts, the results for `COc1ccc(-c2n[nH]c3ncc(Nc4cccc(O)c4)cc23)cc1` are 0.031 µM and 0.033 µM.
The compound `COc1cccc(-c2n[nH]c3ncc(Br)cc23)c1` gave a half-inhibitory concentration (IC50) in experiment [1] of over 5 µM.
For `COc1cccc(-c2n[nH]c3ncc(Nc4cccc(O)c4)cc23)c1`, the figures for the IC50 in [1] and in experiment [2] were 0.191 µM and 0.95 µM, respectively.
In [1], `Nc1cccc(-c2n[nH]c3ncc(Br)cc23)c1` gave an IC50 of 0.635 µM.
On the same count and under the same terms, the same measure for `O=[N+]([O-])c1cccc(-c2n[nH]c3ncc(Br)cc23)c1`: over 5 µM.
On the same count and under the same terms, the same measure for `Brc1cnc2[nH]nc(-c3cnn(Cc4ccccc4)c3)c2c1`: 0.121 µM; for `NC(=O)Nc1ccc(-c2cnc3[nH]nc(-c4ccc(O)cc4)c3c2)cc1`: 0.01 µM.
In the case of `COc1ccc(-c2n[nH]c3ncc(Nc4cccc(OCc5ccccc5)c4)cc23)cc1`, the IC50 in [1] and in experiment [2] was 0.309 µM in each case.
In the case of `COc1ccc(-c2n[nH]c3ncc(Br)cc23)cc1`, in experiment [1], 0.054 µM corresponded to half-maximal inhibition (IC50).
`Oc1ccc(-c2cnc3[nH]nc(-c4ccccc4)c3c2)cc1`: the IC50 in [1] turned out to be 0.056 µM; in experiment [2], 0.044 µM.
In the same order, the values of `Oc1cccc(-c2cnc3[nH]nc(-c4cccc(O)c4)c3c2)c1` are 0.039 µM and 0.213 µM.
In experiment [1], `CS(=O)(=O)Nc1ccc(-c2cnc3[nH]nc(-c4ccc(O)cc4)c3c2)cc1` yielded a concentration for half-maximal inhibition (IC50) of 0.005 µM.
On the same count and under the same terms, as for `Brc1cnc2[nH]nc(-c3ccccc3)c2c1`, the figure is 2.04 µM.
As for `Oc1ccc(-c2n[nH]c3ncc(Br)cc23)cc1`, the IC50 in [1] was determined as 0.087 µM; in experiment [2], 0.056 µM.
Regarding `Oc1ccc(-c2n[nH]c3ncc(-c4ccc(O)c(O)c4)cc23)cc1`, the IC50 in the experiment on RKO stood at 1.1 µM; in the experiment with HCT-116 [3], 1.57 µM; in the experiment with DLD-1 [4], 2.45 µM; in the experiment on SW-620 [5] it was 3.97 µM; with SW480 [6], 4.13 µM; in the experiment on COLO 205, 6.22 µM. Further, the IC50 in the experiment with HT-29 was determined as 10.9 µM; with LoVo, 19.1 µM; with HCT-15 it was 20.1 µM; with LS174T, 37.5 µM. The outcome in the experiment on HCT-116 [7], in the experiment on DLD-1 [8], in the experiment with SW480 [9], with SW480 [10], with SW480 [11] and in the experiment on SW-620 [12] was Active. Further, the result in the experiment on SW-620 [13], in the experiment with SW-620 [14] and in the experiment on Colon cancer cell line was Active.
As to `COc1ncc(-c2n[nH]c3ncc(Br)cc23)cn1`, 0.141 µM corresponded to half-maximal inhibition in experiment [1] (IC50).
On to `COc1cccc(-c2n[nH]c3ncc(Nc4ccccc4)cc23)c1`, for which the half-inhibitory concentration (IC50) in experiment [1] is 0.575 µM; in experiment [2], 2.82 µM.
On the same counts, the results for `Oc1ccc(-c2cnc3[nH]nc(-c4ccc(O)cc4)c3c2)cc1` are 0.006 µM and 0.005 µM.
In the same order, the values of `c1ccc(-c2cnc3[nH]nc(-c4ccccc4)c3c2)cc1` are over 5 µM and over 5 µM.
In the same order, the values of `CC(=O)Nc1cccc(-c2n[nH]c3ncc(Br)cc23)c1` are 0.257 µM and 0.638 µM.
Take `CC(=O)Nc1ccc(-c2cnc3[nH]nc(-c4ccc(O)cc4)c3c2)cc1`: the half-maximal inhibitory concentration (IC50) in [1] was 0.013 µM.
Same read-out and setting: the same measure for `O=[N+]([O-])c1ccc(-c2n[nH]c3ncc(Br)cc23)cc1`: over 5 µM.
In the case of `COc1cccc(-c2n[nH]c3ncc(Nc4cccc(OCc5ccccc5)c4)cc23)c1`, the figures for the half-inhibitory concentration (IC50) in experiment [1] and in experiment [2] were 3.68 µM and over 5 µM, respectively.
In the same order, the values of `Brc1cnc2[nH]nc(-c3cncnc3)c2c1` are 4.04 µM and 0.092 µM.
In the same order, the values of `CC(=O)Nc1ccc(-c2n[nH]c3ncc(Br)cc23)cc1` are 0.568 µM and 1.11 µM.
`COc1ccc(-c2n[nH]c3ncc(-c4ccc(NC(N)=O)cc4)cc23)cc1` displayed a half-maximal inhibitory concentration (IC50) in [1] of 0.002 µM.
Turning to `CC(=O)Nc1cccc(-c2n[nH]c3ncc(-c4ccc(O)c(O)c4)cc23)c1`, the IC50 in [1] is 0.029 µM; in experiment [2], 0.024 µM.
Compound `COc1ncc(-c2n[nH]c3ncc(-c4ccc(O)c(O)c4)cc23)cn1` came in with an IC50 in [1] of 0.015 µM.
Still for that read-out and setting: the same measure for `Brc1cnc2[nH]nc(-c3ccsc3)c2c1`: 0.736 µM.
With `COc1ccc(-c2n[nH]c3ncc(Nc4cc(C(F)(F)F)cc(C(F)(F)F)c4)cc23)cc1`, the IC50 came out at 1.27 µM in experiment [1] and 3.55 µM in [2].
Compound `O=C(O)c1ccc(-c2n[nH]c3ncc(Br)cc23)cc1` gave a half-inhibitory concentration (IC50) in experiment [1] of 1.05 µM.
The same measure, in the same setting: the same measure for `Brc1cnc2[nH]nc(-c3ccc4cc[nH]c4c3)c2c1`: 0.615 µM.
